This is an account of results in ChEMBL document CHEMBL1124395, “Studies on bioactive compounds. 13. Synthesis and lack of growth-inhibitory properties of cyclohexane-1,2,4-triol 1,2-diesters, which resemble ring C of the phorbol ester molecule” (J Med Chem, 1989).

The structures appear in SMILES notation.

A short description of assay [1]: Concentration which cause half-maximal Lactate dehydrogenase release in […]. The method in brief: (§1)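 A549 cells (1 × 10^5/well) exposed 24 h to compound in medium with only 1% fetal calf serum; diacylglycerols added 3 times at 6-hourly intervals. Supernatant briefly centrifuged and kept on ice, then LDH activity read spectrophotometrically. Maximal releasable LDH came from control cells lysed with 1% Triton X-100. Half-maximal release was obtained by linear regression of the linear part of curves (≥5 concentrations, four experiments).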

The species named for assay [2] is Homo sapiens. Put plainly: Concentration which cause half-maximal growth inhibition of human A549 lung carcinoma cell line. The assay is classed as functional. The method in brief:
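A549 human lung carcinoma cells ((2-5) × 10^4/well) grown in Ham's F12 with 10% fetal calf serum under 95% air/5% CO2 with compound for 4-5 days, until controls were confluent. Medium and compound were renewed every 2 days; diacylglycerols were added three times daily at 6-h intervals for 3 days. Final DMSO was ≤0.5%. Cells were trypsinised and counted by hemocytometer or Coulter counter. The 50% growth-inhibitory concentration was taken by linear regression (≥5 concentrations, four experiments).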

Assay [3] can be described thus: Concentration which cause half-maximal Lactate dehydrogenase in […]. The method in brief:
as §1

Turning to `CCCCCCCC/C=C\CCCCCCCC(=O)OCC(CO)OC(C)=O` (stereo unspecified), the LC50 in assay [1] worked out at 75 µM. In assay [2], this molecule returned an IC50 of 70 µM. Take `CCCCCCCC(=O)O[C@@H]1CC[C@H](O)C[C@H]1OC(=O)CCCCCCC`: the LC50 in assay [3] turned out to be 36 µM. Moreover, it took 43 µM to reach half-maximal inhibition in assay [2] (IC50).

Turning to `CCCCCCCC(=O)OC[C@@H](CO)OC(=O)CCCCCCC`, the median lethal concentration (LC50) in assay [3] was determined as 56 µM. The same molecule came in with an IC50 in assay [2] of 44 µM.

`CCCCCCCCCCCCCC(=O)O[C@@]12[C@H](OC(C)=O)[C@@H](C)[C@@]3(O)[C@@H](C=C(CO)C[C@]4(C)C(=O)C(C)=C[C@@H]34)[C@@H]1C2(C)C` yielded an LC50 in assay [1] greater than 1 µM. In assay [1], `CCCCCCCC(=O)O[C@H]1CC[C@H](O)C[C@H]1OC(=O)CCCCCCC` registered an LC50 of 31 µM. This molecule also had an IC50 in assay [2] of 49 µM. As to `CCCCCCCC(=O)O[C@H]1CC[C@H](O)C[C@@H]1OC(=O)CCCCCCC`, the LC50 in assay [3] is 46 µM. Besides, the half-maximal inhibitory concentration (IC50) in assay [2] is 58 µM.

For orientation: LC50 means the concentration lethal to half of the exposed cells or organisms. A higher LC50 goes with lower toxicity. Broadly, the IC50 is the concentration needed to halve the response being measured. Read a low IC50 as inhibition by little substance.
